Published values from different studies.
Protocols differ between the studies behind these lines.
Read-out: cell growth or viability

SMILES | cell line | technique | time | notes | measurement | value
C=CC(=O)c1cccnc1Nc1cccc(C(F)(F)F)c1 | HCT-15 | SRB | 48 h |  | GI50 | 15400 nM
C=CC(=O)NC1CCN(c2ncc3ncnc(Nc4ccc(Oc5ccc6c(c5)ncn6C)c(C)c4)c3n2)CC1 | COR-L88 |  |  |  | EC50 | 313 nM
C=CC(=O)N1CCN(c2nc(=O)n(-c3c(C)ccnc3C(C)C)c3nc(-c4c(O)cccc4F)c(F)cc23)[C@@H](C)C1 | NCI-H1373 | ATP luminescence |  |  | IC50 | 48.4 nM
CN(C)C(=O)c1cncc(-c2cnc3[nH]cc(-c4ccccc4C#N)c3c2)c1 | K562 | MTT | 72 h |  | GI50 | 591 nM
COc1cc2c3c(n(CCCNCCO)c(=O)c2cc1OC)-c1nc2c(cc1C3=O)OCO2 | K562 | MTS | 72 h |  | IC50 | 196 nM
CCN(c1cc(-c2ccc(CN3CCOCC3)cc2)cc(C(=O)NCc2c(C)cc(C)[nH]c2=O)c1C)C1CCOCC1 | HT-1376 | ATP luminescence | 18 days |  | GI50 | 385 nM
CCC[C@H]1NC(=O)[C@H](Cc2cc(Cl)ccc2-c2cnn(C)c2)N(C)C(=O)[C@H](CC(C)C)NC(=O)[C@@H](N(C)C(=O)[C@H](CCCCN2CCOCC2)NC(=O)[C@@H](c2cccnc2)C2CCCCC2)CCCCNC1=O | NCI-H446 | MTT | 5 days |  | GI50 | 4200 nM
C=C(F)C(=O)N1CCN(c2nc(OC[C@@H]3CCCN3C)nc3c2CCN(c2cccc4cccc(Cl)c24)C3)C[C@@H]1CC#N | HCT-15 | ATP luminescence |  | 3D culture | IC50 | > 1000 nM
O=C(Nc1ccc(OC(F)(F)Cl)cc1)c1cnc(N2CC[C@@H](O)C2)c(-c2cc[nH]n2)c1 | K562 | MTT | 72 h |  | GI50 | 0.72 nM
CC(C)C[C@@H]1NC(=O)[C@@H](N(C)C(=O)[C@H](CC2CCC2)NC(=O)[C@@H]2C[C@@H](F)CN2C(=O)C2(C(F)(F)F)CC(F)(F)C2)CCCCNC(=O)C2(CC2)NC(=O)[C@H](Cc2cc(Cl)ccc2Cl)N(C)C1=O | NCI-H446 | MTT | 5 days |  | GI50 | 65 nM
COc1cc2c3c(n(CCCN4CCOCC4)c(=O)c2cc1OC)-c1nc2c(cc1C3=O)OCO2 | K562 | MTS | 72 h |  | IC50 | 1010 nM
O=C(O)c1cccnc1Nc1cccc(C(F)(F)F)c1 | HCT-15 | SRB | 48 h |  | GI50 | > 30000 nM
CCNCCCn1c2c(c3cc(OC)c(OC)cc3c1=O)C(=O)c1cc3c(nc1-2)OCO3 | K562 | MTS | 72 h |  | IC50 | 158 nM
CN(C)C(=O)c1cncc(-c2cnc3[nH]cc(-c4ccccc4C(F)(F)F)c3c2)c1 | K562 | MTT | 72 h |  | GI50 | 453 nM
C=CC(=O)c1cccnc1Nc1cc(C(F)(F)F)ccc1OC | HCT-15 | SRB | 48 h |  | GI50 | 6960 nM
COc1ccc(C#N)cc1-c1c[nH]c2ncc(-c3cncc(C(=O)N(C)C)c3)cc12 | K562 | MTT | 72 h |  | GI50 | 330 nM
O=C(NO)c1ccc(CNc2nc3cccc(-c4ccc5c(c4)OCO5)n3n2)cc1 | SN12C | SRB |  |  | GI50 | 720 nM
